The values below come from ChEMBL document CHEMBL5715953, “A Potent, Selective, and Cell-Active Inhibitor of Human Type I Protein Arginine Methyltransferases” (ACS Chem Biol, 2016).

Experiment [1] has as its target Protein arginine N-methyltransferase 5 (Homo sapiens) (UniProt O14744). Kind of experiment: Inhibition of human PRMT5 using (3H) methylated biotin labelled peptide as substrate in presence of 3H-SAM by scintillation proximity assay. Put shortly:
(§1)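 Scintillation proximity assay: 3H-SAM as methyl donor, with non-tritiated SAM added when needed. The 3H-methylated biotinylated peptide is captured on streptavidin/scintillant-coated plates and read as counts per minute. IC50 comes from compound titration under balanced conditions, with substrate and cofactor at their Km values. Run in triplicate, mean ± SD. Ki is derived from IC50. A lower enzyme level (5 nM) is used for some potent compounds.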

Experiment [2] has as its target T1, Protein arginine N-methyltransferase 8 (Homo sapiens, UniProt Q9NR22). Kind of experiment: Inhibition of human PRMT8 using (3H) methylated biotin labelled peptide as substrate in presence of 3H-SAM by scintillation proximity assay. The method in brief: as §1
A general note: Scintillation proximity formats need no separation of bound from free tracer.

In experiment [3] the target is T2, Histone-arginine methyltransferase CARM1 (Homo sapiens) (UniProt Q86X55).
T2 sequence (whole entry): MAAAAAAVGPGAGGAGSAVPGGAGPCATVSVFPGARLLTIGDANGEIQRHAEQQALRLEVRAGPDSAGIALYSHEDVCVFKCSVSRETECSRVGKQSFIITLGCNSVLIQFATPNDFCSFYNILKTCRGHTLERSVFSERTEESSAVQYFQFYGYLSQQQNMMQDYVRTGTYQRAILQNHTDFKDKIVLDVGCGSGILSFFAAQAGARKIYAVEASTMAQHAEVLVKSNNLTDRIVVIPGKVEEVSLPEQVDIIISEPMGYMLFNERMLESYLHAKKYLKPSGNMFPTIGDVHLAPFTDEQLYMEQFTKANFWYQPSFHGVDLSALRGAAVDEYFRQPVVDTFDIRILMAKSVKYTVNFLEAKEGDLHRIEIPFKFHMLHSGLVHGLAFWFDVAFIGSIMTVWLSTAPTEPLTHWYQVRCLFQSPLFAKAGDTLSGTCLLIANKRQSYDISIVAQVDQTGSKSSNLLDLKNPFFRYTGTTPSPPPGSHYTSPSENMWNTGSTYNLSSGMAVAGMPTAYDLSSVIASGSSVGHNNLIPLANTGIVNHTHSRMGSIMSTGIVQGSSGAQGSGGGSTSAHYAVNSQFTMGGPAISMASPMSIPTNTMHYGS
Put plainly: (§2) Inhibition of human PRMT4 using (3H) methylated biotin labelled peptide as substrate in presence of 3H-SAM by scintillation proximity assay. The method in brief: (§3)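 Scintillation proximity assay: 3H-SAM as methyl donor, with non-tritiated SAM added when needed. The 3H-methylated biotinylated peptide is captured on streptavidin/scintillant-coated plates and read as counts per minute. IC50 comes from compound titration under balanced conditions, with substrate and cofactor at their Km values. Run in triplicate, mean ± SD. Ki is derived from IC50.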

Experiment [4] addresses T3, Protein arginine N-methyltransferase 7 (Homo sapiens) (UniProt Q9NVM4).
T3 sequence (whole entry): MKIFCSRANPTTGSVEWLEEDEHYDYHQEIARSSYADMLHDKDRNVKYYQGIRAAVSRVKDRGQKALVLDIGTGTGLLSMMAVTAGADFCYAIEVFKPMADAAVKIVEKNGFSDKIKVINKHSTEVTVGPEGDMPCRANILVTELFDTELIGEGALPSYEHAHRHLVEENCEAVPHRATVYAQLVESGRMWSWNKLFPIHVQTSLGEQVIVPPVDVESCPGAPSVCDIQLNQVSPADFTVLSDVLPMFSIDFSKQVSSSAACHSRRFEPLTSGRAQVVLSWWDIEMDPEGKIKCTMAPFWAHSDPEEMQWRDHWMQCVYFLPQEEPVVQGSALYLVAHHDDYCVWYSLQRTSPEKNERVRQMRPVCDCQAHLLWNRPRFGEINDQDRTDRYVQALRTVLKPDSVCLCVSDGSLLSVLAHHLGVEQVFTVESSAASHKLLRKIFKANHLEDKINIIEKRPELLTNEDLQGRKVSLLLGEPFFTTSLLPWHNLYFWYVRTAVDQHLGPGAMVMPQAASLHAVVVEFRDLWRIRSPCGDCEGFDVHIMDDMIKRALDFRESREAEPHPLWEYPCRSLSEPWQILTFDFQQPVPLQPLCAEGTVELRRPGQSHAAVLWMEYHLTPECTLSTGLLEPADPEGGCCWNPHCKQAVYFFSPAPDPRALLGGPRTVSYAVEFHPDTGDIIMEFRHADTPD
Kind of experiment: Inhibition of human PRMT7 using (3H) methylated biotin labelled peptide as substrate in presence of 3H-SAM by scintillation proximity assay. Put shortly: as §1

Experiment [5] has as its target T4, Protein arginine N-methyltransferase 6 (Homo sapiens, UniProt Q96LA8). Put plainly: Inhibition of human PRMT6 using (3H) methylated biotin labelled peptide as substrate in presence of 3H-SAM by scintillation proximity assay.
Experiment [6] has as its target T5, Protein arginine N-methyltransferase 1 (Homo sapiens, UniProt Q99873). Put plainly: Inhibition of human PRMT1 using (3H) methylated biotin labelled peptide as substrate in presence of 3H-SAM by scintillation proximity assay.
The target of experiment [7] is T5, Protein arginine N-methyltransferase 1. Put plainly: Inhibition of PRMT1 in human MCF7 cells assessed as decrease in H4R3me2a level incubated for 48 hrs by Western blotting analysis. The format is cell-based. On the technique in general: In western blotting, separated proteins are transferred to a membrane and probed.
Target sequence in this assay (Q99873 whole entry, looked up): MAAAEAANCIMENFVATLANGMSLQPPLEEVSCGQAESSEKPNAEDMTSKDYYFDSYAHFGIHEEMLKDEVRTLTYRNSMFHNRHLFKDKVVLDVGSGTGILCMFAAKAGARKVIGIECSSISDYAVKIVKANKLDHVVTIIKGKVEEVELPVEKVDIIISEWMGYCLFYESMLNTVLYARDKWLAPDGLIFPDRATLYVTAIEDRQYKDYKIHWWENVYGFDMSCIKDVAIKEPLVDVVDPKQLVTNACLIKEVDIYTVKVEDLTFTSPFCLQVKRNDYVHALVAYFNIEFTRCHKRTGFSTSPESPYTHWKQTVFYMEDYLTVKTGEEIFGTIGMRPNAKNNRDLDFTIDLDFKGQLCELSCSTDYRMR
Experiment [8] deals with T6, Protein arginine N-methyltransferase 3 (Homo sapiens, UniProt O60678). Kind of experiment: Inhibition of human PRMT3 using (3H) methylated biotin labelled peptide as substrate in presence of 3H-SAM by scintillation proximity assay.
In experiment [9] the target is T7, Protein arginine N-methyltransferase 9 (Homo sapiens) (UniProt Q6P2P2).
T7 sequence (whole entry): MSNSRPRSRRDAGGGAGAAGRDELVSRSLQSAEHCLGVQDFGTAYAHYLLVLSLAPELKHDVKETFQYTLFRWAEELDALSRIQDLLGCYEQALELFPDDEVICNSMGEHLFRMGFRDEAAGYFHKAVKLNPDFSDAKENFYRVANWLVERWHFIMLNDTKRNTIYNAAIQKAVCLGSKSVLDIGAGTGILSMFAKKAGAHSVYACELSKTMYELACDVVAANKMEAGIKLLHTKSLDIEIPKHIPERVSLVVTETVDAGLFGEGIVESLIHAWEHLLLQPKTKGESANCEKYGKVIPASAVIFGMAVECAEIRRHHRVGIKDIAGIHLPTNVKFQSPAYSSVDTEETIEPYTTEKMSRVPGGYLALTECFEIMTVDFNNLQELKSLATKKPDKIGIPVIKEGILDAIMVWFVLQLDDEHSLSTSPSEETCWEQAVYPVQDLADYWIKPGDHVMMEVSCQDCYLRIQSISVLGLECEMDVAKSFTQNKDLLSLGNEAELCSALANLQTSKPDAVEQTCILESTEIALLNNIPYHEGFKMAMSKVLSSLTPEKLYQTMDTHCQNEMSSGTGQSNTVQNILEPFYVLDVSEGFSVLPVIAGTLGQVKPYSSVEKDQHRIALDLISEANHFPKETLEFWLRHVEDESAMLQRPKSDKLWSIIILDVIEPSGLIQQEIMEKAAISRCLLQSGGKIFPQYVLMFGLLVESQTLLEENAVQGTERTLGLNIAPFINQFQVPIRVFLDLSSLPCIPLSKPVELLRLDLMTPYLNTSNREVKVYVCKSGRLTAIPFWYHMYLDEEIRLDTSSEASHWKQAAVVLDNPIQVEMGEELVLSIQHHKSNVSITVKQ
Kind of experiment: Inhibition of human PRMT9 using (3H) methylated biotin labelled peptide as substrate in presence of 3H-SAM by scintillation proximity assay. The method in brief:
as §1

For experiment [10], the target named is T4, Protein arginine N-methyltransferase 6. Put plainly: Binding affinity to human PRMT6 assessed as inhibition constant using (3H) methylated biotin labelled peptide as substrate in presence of 3H-SAM by scintillation proximity assay. The method in brief:
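Scintillation proximity assay with 3H-SAM as methyl donor, topped up with unlabelled SAM when needed. The methylated biotinylated peptide was captured on streptavidin/scintillant-coated plates and counted as cpm. IC50 came from compound titration at Km concentrations of both peptide substrate and SAM, in triplicate, reported as mean ± SD. Ki was calculated from IC50.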
Target sequence in this assay (Q96LA8 whole entry): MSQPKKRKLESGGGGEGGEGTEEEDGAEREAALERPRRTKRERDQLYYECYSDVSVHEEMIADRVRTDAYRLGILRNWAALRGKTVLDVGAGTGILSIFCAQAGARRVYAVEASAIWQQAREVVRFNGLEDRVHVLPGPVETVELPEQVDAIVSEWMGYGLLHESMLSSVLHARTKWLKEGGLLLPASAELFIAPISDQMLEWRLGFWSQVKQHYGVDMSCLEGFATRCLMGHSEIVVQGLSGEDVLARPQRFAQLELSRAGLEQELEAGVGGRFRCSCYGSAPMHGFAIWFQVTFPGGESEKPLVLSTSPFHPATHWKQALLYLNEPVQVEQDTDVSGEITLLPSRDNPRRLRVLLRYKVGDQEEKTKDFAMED

For experiment [11], the target named is T1, Protein arginine N-methyltransferase 8. Put plainly: Binding affinity to human PRMT8 assessed as inhibition constant using (3H) methylated biotin labelled peptide as substrate in presence of 3H-SAM by scintillation proximity assay. The method in brief: as §1
Target sequence in this assay (Q9NR22 whole entry): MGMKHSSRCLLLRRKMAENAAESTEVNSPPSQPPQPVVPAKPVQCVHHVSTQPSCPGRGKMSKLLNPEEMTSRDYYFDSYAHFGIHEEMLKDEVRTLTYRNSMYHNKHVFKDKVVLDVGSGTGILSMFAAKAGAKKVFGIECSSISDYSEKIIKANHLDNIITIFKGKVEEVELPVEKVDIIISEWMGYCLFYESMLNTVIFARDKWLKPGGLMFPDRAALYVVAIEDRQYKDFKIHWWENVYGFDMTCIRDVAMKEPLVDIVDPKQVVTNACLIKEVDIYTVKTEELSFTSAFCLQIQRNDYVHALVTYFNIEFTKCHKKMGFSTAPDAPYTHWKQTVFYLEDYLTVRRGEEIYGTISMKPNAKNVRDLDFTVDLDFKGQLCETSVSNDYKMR
Experiment [12] deals with T8, Histone-arginine methyltransferase CARM1 (Homo sapiens, UniProt Q86X55).
T8 sequence (Q86X55 whole entry): T2 sequence (whole entry)
Put plainly: Binding affinity to human PRMT4 assessed as inhibition constant using (3H) methylated biotin labelled peptide as substrate in presence of 3H-SAM by scintillation proximity assay.

Experiment [13] addresses T8, Histone-arginine methyltransferase CARM1. The experiment is described as §2. The method in brief: as §3
Experiment [14] deals with T5, Protein arginine N-methyltransferase 1. Kind of experiment: Binding affinity to human PRMT1 assessed as inhibition constant using (3H) methylated biotin labelled peptide as substrate in presence of 3H-SAM by scintillation proximity assay.
Target sequence in this assay (Q99873 whole entry): as the sequence (Q99873 whole entry, looked up) above
For experiment [15], the target named is T6, Protein arginine N-methyltransferase 3. Kind of experiment: Binding affinity to human PRMT3 assessed as inhibition constant using (3H) methylated biotin labelled peptide as substrate in presence of 3H-SAM by scintillation proximity assay.
Target sequence in this assay (O60678 whole entry): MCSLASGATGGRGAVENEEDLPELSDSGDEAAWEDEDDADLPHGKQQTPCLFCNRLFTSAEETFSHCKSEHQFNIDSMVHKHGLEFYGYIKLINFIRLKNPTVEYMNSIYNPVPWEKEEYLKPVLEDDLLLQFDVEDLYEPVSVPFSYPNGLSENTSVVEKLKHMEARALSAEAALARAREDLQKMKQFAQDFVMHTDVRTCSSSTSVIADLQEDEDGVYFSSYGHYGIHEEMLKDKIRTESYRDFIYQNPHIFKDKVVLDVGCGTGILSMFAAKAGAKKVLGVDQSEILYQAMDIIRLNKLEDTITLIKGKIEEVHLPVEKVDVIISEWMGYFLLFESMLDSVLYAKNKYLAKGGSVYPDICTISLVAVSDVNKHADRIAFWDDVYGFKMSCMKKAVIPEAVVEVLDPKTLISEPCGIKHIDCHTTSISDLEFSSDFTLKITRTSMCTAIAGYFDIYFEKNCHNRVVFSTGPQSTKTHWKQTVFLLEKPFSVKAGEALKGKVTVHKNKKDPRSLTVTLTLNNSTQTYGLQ

Structures are written as SMILES. pIC50, pKi: −log10 of the molar value. Active and inactive are the calls of the source. The calls are words filed in the database; no cut-off is given here.

Sequence of Protein arginine N-methyltransferase 5 (Homo sapiens) (O14744 whole entry): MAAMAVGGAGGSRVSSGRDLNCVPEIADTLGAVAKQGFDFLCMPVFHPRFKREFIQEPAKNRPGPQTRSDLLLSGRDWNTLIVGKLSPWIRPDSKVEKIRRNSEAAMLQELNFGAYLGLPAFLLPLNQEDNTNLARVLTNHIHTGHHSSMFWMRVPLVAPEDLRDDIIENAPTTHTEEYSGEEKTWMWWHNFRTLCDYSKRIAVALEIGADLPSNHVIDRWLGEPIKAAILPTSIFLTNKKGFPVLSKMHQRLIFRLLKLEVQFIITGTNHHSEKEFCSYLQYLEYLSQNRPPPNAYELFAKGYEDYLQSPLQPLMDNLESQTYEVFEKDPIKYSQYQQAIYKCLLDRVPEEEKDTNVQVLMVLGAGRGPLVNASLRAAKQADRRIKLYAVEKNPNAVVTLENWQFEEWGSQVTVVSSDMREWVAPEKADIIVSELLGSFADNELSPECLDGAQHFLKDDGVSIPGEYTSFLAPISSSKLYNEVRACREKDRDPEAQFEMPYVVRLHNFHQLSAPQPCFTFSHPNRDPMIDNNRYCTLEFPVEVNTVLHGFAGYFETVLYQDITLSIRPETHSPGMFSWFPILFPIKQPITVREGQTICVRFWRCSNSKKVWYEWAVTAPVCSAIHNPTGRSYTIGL

Consider `CC(C)Oc1ccc(-c2c[nH]cc2CN(C)CC(N)=O)cc1`, for which the inhibition result in experiment [1], in [2], in experiment [3], in [4], in [5] and in experiment [6] was “inactive” in each case. For the same compound, the inhibition result in experiment [7], in [8] and in [9] was “inactive” each time.
The term pKi denotes −log10 of the Ki, conventionally taken in molar units. A word on the pIC50: it is the IC50 on a negative log10 scale, so that one unit is a factor of ten. As to `CN(CCN)Cc1c[nH]cc1-c1cccc(C(F)(F)F)c1`, the figures for the pKi in [10] and in experiment [11] were 8.52 and 7.77, respectively. Further, the inhibition entry in experiment [1], in [4] and in experiment [9] was “inactive” in each case. Further, the negative logarithm of the IC50 (pIC50) is 7.38 in experiment [2] and 8.05 in experiment [5].
Consider `CC(C)Oc1ccc(-c2c[nH]cc2C(=O)N(C)CCN)cc1`, for which the inhibition entry in [1], in experiment [2], in experiment [3], in experiment [4], in experiment [5] and in experiment [6] was “inactive” each time. Also, the inhibition result in [7], in [8] and in [9] was “inactive” throughout.
Regarding `CC(C)Oc1ccc(-c2c[nH]cc2CN(C)CCO)cc1`, the inhibition entry in [1], in experiment [2], in experiment [3], in experiment [4], in [5] and in experiment [6] was “inactive” each time. Further, the inhibition result in [7], in [8] and in experiment [9] was “inactive” throughout.
For the compound `CN(CCN)Cc1n[nH]nc1-c1cccc(C(F)(F)F)c1`, the negative logarithm of the Ki (pKi) in [10] is 6.96; in experiment [12], less than 4.43; in experiment [11] it was 5.82; in [14], less than 5.00; in experiment [15] it was less than 4.30. In addition, the inhibition result in [1], in experiment [4] and in [9] was “inactive” each time. Also, the negative-log IC50 (pIC50) is 5.52 in [2]; less than 4.12 in [13]; 6.64 in experiment [5]; less than 4.70 in experiment [6]; less than 4.00 in [8].
